Results taken from PMC12594766 (Nature Communications, 2025).
Converted amounts (≈) assume the structure as drawn.

Legend:
S. aureus BAA39 (MRSA) = assay: MIC against multidrug-resistant strain; assay type: cell-based; settings: Staphylococcus aureus
Outline: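 Broth microdilution in non-cation-adjusted Mueller-Hinton broth. Bacteria were subcultured to OD 0.2–0.3 (about 10^8 CFU/mL) and diluted to give about 10^5 CFU/mL in wells. The test compound stock was in DI water, serially diluted twofold to final 512–1 µg/mL. Plates were incubated at 37 °C for 18–20 h and read at OD600.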

S. aureus USA300 (MRSA) = assay: MIC against multidrug-resistant strain; assay type: cell-based; settings: Staphylococcus aureus
Outline: (§1)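 Broth microdilution in non-cation-adjusted Mueller-Hinton broth. Bacteria were subcultured to OD 0.2–0.3 (about 10^8 CFU/mL), then diluted to about 10^5 CFU/mL final. Test compound stock was in DI water. Twofold dilutions gave 512 to 1 µg/mL final. Plates were incubated 18-20 h at 37 °C and read at OD600.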

S. aureus USA300 (LAC) = assay: MIC against multidrug-resistant strain; assay type: cell-based; settings: Staphylococcus aureus
Outline: as §1

K. pneumoniae KPNR [1] = assay: Murine neutropenic thigh infection model; assay type: in vivo, balb/c mice; settings: 2 doses of 15 mg/kg s.c. at 2, 6 h, 26 h
Outline: (§2)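 Infection was intramuscular into the right thigh: P. aeruginosa BAA-2797 at 10^5, K. pneumoniae KPNR at 10^6, or MRSA at 10^5 CFU/mL. PBS, test compound or imipenem was given s.c. at 15 mg/kg at 2 and 6 h (n = 6). Thighs were homogenised at 26 h for CFU.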

P. aeruginosa BAA-2797 [2] = assay: Murine neutropenic thigh infection model; assay type: in vivo, balb/c mice; settings: 2 doses of 15 mg/kg s.c. at 2, 6 h, 26 h
Outline: as §2

P. aeruginosa PAO1 [3] = assay: Murine lung infection model; assay type: in vivo, balb/c mice; settings: 10 mg/kg intranasal at 2, 8, 26 h
Outline: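 Infection was intranasal with P. aeruginosa PAO1 (10^4 CFU/mL inoculum). PBS, test compound or imipenem was given intranasally at 10 mg/kg at 2, 8 and 26 h post-infection (n = 6). Lungs were homogenised at 38 h for CFU. Survival was followed for up to 7 days.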

P. aeruginosa PAO1 [4] = assay: Resistance frequency determination; assay type: cell-based; settings: 10× MIC
K. pneumoniae KPNR [5] = assay: MIC against multidrug-resistant strain; assay type: cell-based; settings: Klebsiella pneumoniae
P. aeruginosa BAA-2797 [6] = assay: Murine systemic; assay type: in vivo, balb/c mice; settings: P. aeruginosa BAA-2797 peritonitis; single dose 10 mg/kg i.p. at 2 h; n = 6
Outline: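 Female BALB/c mice, 7–8 weeks, were infected i.p. with P. aeruginosa BAA-2797 (10^6 CFU/mL) in PBS containing 5% mucin. At 2 h post-infection they received a single i.p. dose of PBS, test compound (10 mg/kg) or imipenem (10 mg/kg), n = 6. Survival was monitored for up to 7 days.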

[7] = conventional antibiotics, literature values; cited from earlier work
MRSA = assay: Murine neutropenic thigh infection model; assay type: in vivo, balb/c mice; settings: 2 doses of 15 mg/kg s.c. at 2, 6 h, 26 h
Outline: as §2

Row | Structure (SMILES) | MIC (S. aureus BAA39 (MRSA)) [µg/mL] | MIC (S. aureus USA300 (MRSA)) [µg/mL] | MIC (S. aureus USA300 (LAC)) [µg/mL] | CFU reduction in thigh vs PBS (-) (K. pneumoniae KPNR [1]) [log10] | CFU reduction in thigh vs PBS (-) (P. aeruginosa BAA-2797 [2]) [log10] | reduction of bacterial burden in lung tissues (P. aeruginosa PAO1 [3]; P. aeruginosa PAO1, 38 h) [log10] | survival (mice rescued) (P. aeruginosa PAO1 [3]; P. aeruginosa PAO1 lung infection, n = 6) | selection of resistant escape mutants (P. aeruginosa PAO1 [4]) | MIC (K. pneumoniae KPNR [5]) [µg/mL] | survival (mice rescued) (P. aeruginosa BAA-2797 [6]) | half-life (T1/2) [7] [min] | CFU reduction in thigh vs PBS (-) (MRSA) [log10]
1 | O=C(O)c1cn(C2CC2)c2cc(N3CCNCC3)c(F)cc2c1=O [CIP, ciprofloxacin] | 4 (≈ 12.1 µM) | < 1 | 8 (≈ 24.1 µM) | – | – | – | – | – | – | – | – | –
2 | C[C@@H](O)[C@H]1C(=O)N2C(C(=O)O)=C(SCCN=CN)C[C@H]12 [IMP, imipenem] | < 1 | < 1 | < 1 | 1.4 | 0.1 | 4.7 | 5 out of 6 | resistant strains developed | 4 (≈ 13.4 µM) | succumbed to the infection | 12 | –
3 | CN[C@H](CC(C)C)C(=O)N[C@H]1C(=O)N[C@@H](CC(N)=O)C(=O)N[C@H]2C(=O)N[C@H]3C(=O)N[C@H](C(=O)N[C@H](C(=O)O)c4cc(O)cc(O)c4-c4cc3ccc4O)[C@H](O)c3ccc(c(Cl)c3)Oc3cc2cc(c3O[C@@H]2O[C@H](CO)[C@@H](O)[C@H](O)[C@H]2O[C@H]2C[C@](C)(N)[C@H](O)[C@H](C)O2)Oc2ccc(cc2Cl)[C@H]1O [VAN, vancomycin] | 1 (≈ 0.69 µM) | < 1 | < 1 | – | – | – | – | – | – | – | – | 2.3
4 | C[C@@H](O)[C@H]1C(=O)N2C(C(=O)O)=C(S[C@@H]3CN[C@H](C(=O)N(C)C)C3)[C@H](C)[C@H]12 [meropenem] | – | – | – | – | – | – | – | – | – | – | 6 | –
